Assay results from ChEMBL document CHEMBL4665824, “Characterization and Discovery of a Selective Small-Molecule Modulator of Mitochondrial Complex I Targeting a Unique Binding Site” (J Med Chem, 2020).
Calls of active or inactive are those of the source. The rule behind the calls is not given here.

Columns and labels:
MC65 [1] = assay: Inhibition of mitochondrial complex 1 in human MC65 cells assessed as inhibition of ROS production incubated for 48 hrs by mitoSOX fluorescence based flow cytometry; assay type: cell-based
Method in brief: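 MC65 cells in Opti-MEM (1.6×10^6/well) incubated with compound at 37 °C for 48 h, with or without tetracycline. Collected into HBSS and stained with mitoSOX (2.5 μM) 20 min at 37 °C. Washed twice, then mean fluorescence intensity read by flow cytometry.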

MC65 [2] = assay: Inhibition of mitochondrial complex 1 in human MC65 cells assessed as inhibition of antimycin A-induced ROS production at 1 to 3 uM incubated for 12 hrs by mitoSOX fluorescence based flow cytometry; assay type: cell-based; conditions: dose microM 1-3, time 12.0 hrs
SH-SY5Y [3] = assay: Inhibition of mitochondrial complex 1 in human SH-SY5Y cells assessed as inhibition of MPP+-induced mitochondrial depolarization incubated for 24 hrs by fluorescence based assay; assay type: cell-based
Method in brief: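 SH-SY5Y cells (4×10^5 per well) were co-treated with compound and MPP+ (30 μM) for 24 h at 37 °C. TMRM was then added to 100 nM final for 30 min. Cells were trypsinized, pelleted, resuspended in PBS, and membrane potential fluorescence was read by flow cytometry.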

Cortical neuron [4] = assay: Inhibition of mitochondrial complex 1 in mouse cortical neurons assessed as inhibition of MPP+-induced mitochondrial depolarization incubated for 24 hrs by fluorescence based assay
Method in brief: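 Primary cortical neurons from E15.5 C57BL/6J embryos (DIV 14; 5×10^4 cells/well) were given compound plus MPP+ for 24 h. They were then loaded with TMRM (1 μM final, 30 min) and washed twice with PBS. Dye was released with 50% DMSO/0.5% Triton in water and read at Ex/Em 548/574 nm.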

SH-SY5Y [5] = assay: Inhibition of mitochondrial complex 1 in human SH-SY5Y cells assessed as inhibition of MPP+-induced mitochondrial depolarization in presence of 10 uM trolox incubated for 24 hrs by fluorescence based assay; assay type: cell-based
Method in brief: (§1)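 SH-SY5Y cells (4×10^5/well) treated with compound, NAC (10 μM) or trolox (10 μM) plus MPP+ (30 μM) for 24 h. TMRM added at 100 nM final for 30 min. Cells trypsinized, resuspended in PBS and read by flow cytometry.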

SH-SY5Y [6] = assay: Inhibition of mitochondrial complex 1 in human SH-SY5Y cells assessed as inhibition of MPP+-induced mitochondrial depolarization in presence of 10 uM NAC incubated for 24 hrs by fluorescence based assay; assay type: cell-based; method in brief: as §1
MC65 [7] = assay: Effect on mitochondrial membrane potential in human MC65 cells at 0.3 to 1 uM incubated for 48 hrs by flow cytometry; assay type: functional, cell-based; conditions: dose microM 0.3-1, time 48.0 hrs
MC65 [8] = assay: Effect on ATP content in human MC65 cells at 0.1 to 1 uM incubated for 48 hrs; assay type: functional, cell-based; conditions: dose microM 0.1-1, time 48.0 hrs
Mus musculus [9] = organism: Mus musculus; assay: Inhibition of mitochondrial complex 1 in permeabilized mouse brain mitochondria assessed as reduction in ROS production at 2 to 6 uM incubated for 1 hr in presence of NADH by Amplex Red and horseradish peroxidase based assay; conditions: dose microM 2-6, time 1.0 hrs
Method in brief: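 Permeabilized mouse brain mitochondria (0.1 mg protein/ml) were pretreated with compound for 1 h at 30 °C. H2O2 release was triggered with NADH (10 μM) and detected by Amplex Red (50 μM) oxidation with HRP (0.1 U/ml) at Ex/Em 530/590 nm. Output was calibrated against an H2O2 standard curve (linear to 2 μM). N=6, mean ± SEM, Student t-test.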

Mus musculus [10] = organism: Mus musculus; assay: Inhibition of mitochondrial complex 1 in C57BL/6 mouse cerebral cortex mitochondria assessed as modulation of maximal rate of ADP-stimulated respiration of pyruvate at 2 uM
Method in brief: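 Mitochondria isolated from C57BL/6 mouse cerebral cortex (N=6) with vehicle or 2 μM compound. Oxygen consumption measured by Clark-type electrode at 30 °C with pyruvate/malate (20/5 mM) or succinate (20 mM). ADP-stimulated (state 3) and state 4 rates recorded; RCR taken as state 3/state 4, with ADP/O also derived.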

Mus musculus [11] = organism: Mus musculus; assay: Inhibition of mitochondrial complex 2 in C57BL/6 mouse cerebral cortex mitochondria assessed as modulation of maximal rate of ADP-stimulated respiration of succinate at 2 uM
Mus musculus [12] = organism: Mus musculus; assay: Inhibition of mitochondrial complex 1 in C57BL/6 mouse cerebral cortex mitochondria assessed as reduction in ETC enzymatic activity at 2 uM relative to control
Method in brief: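 Detergent-solubilized mouse brain mitochondria (N=6) treated with 2 μM compound, then electron transport chain enzyme activities determined.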

[13] = Inhibition of mitochondrial complex 1 in 5 months old transgenic AD mouse model assessed as suppression of maximal rate of ADP-stimulated respiration of pyruvate at 50 mg/kg, po dosed 5 times/week for 2 weeks; assay type: functional; conditions: 336 h
Mus musculus [14] = assay: Inhibition of mitochondrial complex 1 in 5 months old transgenic AD mouse model assessed as suppression of state 3 respiration of pyruvate at 50 mg/kg, po dosed 5 times/week for 2 weeks; assay type: functional, organism-based
Mus musculus [15] = assay: Effect on respiratory control ratio in 5 months old transgenic AD mouse model at 50 mg/kg, po dosed 5 times/week for 2 weeks; assay type: functional, organism-based
Mus musculus [16] = assay: Effect on ADP/O ratio in 5 months old transgenic AD mouse model at 50 mg/kg, po dosed 5 times/week for 2 weeks; assay type: functional, organism-based
[17] = Inhibition of mitochondrial complex 1 in 10 months old transgenic AD mouse model assessed as suppression of maximal rate of ADP-stimulated respiration of pyruvate at 50 mg/kg, po QD for 8 weeks; assay type: functional; conditions: 1344 h
Mus musculus [18] = assay: Inhibition of mitochondrial complex 1 in 10 months old transgenic AD mouse model assessed as suppression of state 3 respiration of pyruvate at 50 mg/kg, po QD for 8 weeks; assay type: functional, organism-based
Mus musculus [19] = assay: Effect on respiratory control ratio in 5 months old transgenic AD mouse model in presence of pyruvate and malate at 50 mg/kg, po dosed 5 times/week for 2 weeks (4.1 +/- 0.7); assay type: functional
[20] = Effect on ADP/O ratio in 5 months old transgenic AD mouse model in presence of pyruvate and malate at 50 mg/kg, po dosed 5 times/week for 2 weeks (2.6 +/- 0.2); assay type: functional
Mus musculus [21] = assay: Effect on respiratory control ratio in 5 months old transgenic AD mouse model in presence of succinate at 50 mg/kg, po dosed 5 times/week for 2 weeks (2.5 +/- 0. 2); assay type: functional
[22] = Effect on ADP/O ratio in 5 months old transgenic AD mouse model in presence of succinate at 50 mg/kg, po dosed 5 times/week for 2 weeks (1.4 +/- 0.1); assay type: functional
Cerebral cortex [23] = assay: Effect on ADP/O ratio in C57BL/6 mouse cerebral cortex mitochondria at 2 uM (reference value: 2.9)
Cerebral cortex [24] = assay: Effect on respiratory control ratio in C57BL/6 mouse cerebral cortex mitochondria at 2 uM (reference value: 5.3)
MC65 [25] = assay: Inhibition of mitochondrial complex 1 in human MC65 cells assessed as inhibition of rotenone-induced ROS production by measuring ROS production rate at 1 uM incubated for 12 hrs by mitoSOX fluorescence based flow cytometry (reference value: 8.3 RFU/min)
Cortical neuron [26] = assay: Inhibition of mitochondrial complex 1 in mouse cortical neurons assessed as inhibition of rotenone-induced ROS production by measuring ROS production rate at 1 uM incubated for 12 hrs by mitoSOX fluorescence based flow cytometry (Rvb =3.3 RFU/min)

- inhibition (Mus musculus [11]): inactive
Compound: COc1ccc2[nH]cc(CCNC(=O)CC(=O)CCc3ccc(O)cc3)c2c1
- inhibition (MC65 [1]): Dose-dependent effect
- inhibition (MC65 [2]): inactive
- inhibition (SH-SY5Y [3]): Dose-dependent effect
- inhibition (Cortical neuron [4]): Dose-dependent effect
- inhibition (SH-SY5Y [5]): Active
- inhibition (SH-SY5Y [6]): Active
- Activity (MC65 [7]): inactive
- Activity (MC65 [8]): inactive
- inhibition (Mus musculus [9]): Active
- inhibition (Mus musculus [10]): Active
- inhibition (Mus musculus [12]): 20%
- inhibition in vivo at 50 mg/kg [13]: 9%
- inhibition (Mus musculus [14]): Active
- Activity (Mus musculus [15]): inactive
- Activity (Mus musculus [16]): inactive
- inhibition in vivo at 50 mg/kg [17]: 25%
- inhibition (Mus musculus [18]): Active
- Ratio (Mus musculus [19]): 4.2
- Ratio [20]: 2.6
- Ratio (Mus musculus [21]): 2.7
- Ratio [22]: 1.3
- Ratio (Cerebral cortex [23]): 3.1
- Ratio (Cerebral cortex [24]): 4.7
- Activity (MC65 [25]): 5.8 RFU/min
- Activity (Cortical neuron [26]): 2 RFU/min
